Reference: PMC4252766 (FEBS letters, 2014)

Assays:
BRPF1 bromodomain [1] = settings: ref [31]; cited from earlier work
BRPF1 bromodomain [2] = test: X-ray crystallography of BRPF1 bromodomain with histone peptides; assay type: binding, human; settings: co-crystal structures PDB 4QYL (H2AK5ac) and 4QYD (H4K12ac)
How it was run: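 E. coli-expressed BRPF1 bromodomain (residues 629–742), gel-filtered into 20 mM Tris pH 8.0, 150 mM NaCl, 1 mM DTT; 2.3 mM protein + 5 mM peptide; drops at 4°C. H2AK5ac: 0.2 M NH₄SO₄, 0.1 M MES pH 6.5, 30% PEG MME 5,000, seeding, 1% propylene glycol. H4K12ac: 0.1 M HEPES pH 7.5, 10% PEG 6,000, 5% MPD. Flash-cooled, 100 K.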

binding by x-ray crystallography (BRPF1 bromodomain [2]) | Substance | histone ligand preference (BRPF1 bromodomain [1])
bind | GKGGKGLG Kac GGAKR [H4K12ac] | preferentially binds
bind | SGRG Kac QGGKARA [H2AK5ac] | preferentially binds
